From the M2OR odorant receptor database

Assays:
Settings in all cases: stereoisomer not certain
[1] = target: T1, UniProt Q8VFP5
T1 sequence (whole entry): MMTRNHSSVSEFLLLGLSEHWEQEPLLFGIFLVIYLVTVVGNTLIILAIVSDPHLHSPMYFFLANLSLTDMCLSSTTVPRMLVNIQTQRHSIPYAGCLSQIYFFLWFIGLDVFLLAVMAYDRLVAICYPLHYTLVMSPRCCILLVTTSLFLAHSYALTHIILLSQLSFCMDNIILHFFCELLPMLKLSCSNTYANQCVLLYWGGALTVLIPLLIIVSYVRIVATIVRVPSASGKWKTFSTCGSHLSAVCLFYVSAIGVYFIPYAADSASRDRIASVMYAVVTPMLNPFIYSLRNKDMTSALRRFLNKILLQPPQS
In short: (§1)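 Each entry records the cell line, G-protein, co-transfected protein and tags used. Methods varied with the source, often transient luciferase assays in mammalian cell lines. A receptor–molecule pair is called responsive (active) if the original authors judged its signal statistically different from baseline and non-responsive (inactive) otherwise.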

[2] = target: T2, UniProt Q8VG01
T2 sequence (whole entry): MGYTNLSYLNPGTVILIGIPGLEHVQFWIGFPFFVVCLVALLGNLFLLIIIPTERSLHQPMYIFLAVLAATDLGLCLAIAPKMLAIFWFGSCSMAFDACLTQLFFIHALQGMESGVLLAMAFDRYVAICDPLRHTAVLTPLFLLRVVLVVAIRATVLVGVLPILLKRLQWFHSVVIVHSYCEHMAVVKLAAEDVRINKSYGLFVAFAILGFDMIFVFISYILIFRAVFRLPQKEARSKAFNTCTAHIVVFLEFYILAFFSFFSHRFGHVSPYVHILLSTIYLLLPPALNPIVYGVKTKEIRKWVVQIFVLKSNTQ
In short: as §1

[3] = target: T3, UniProt Q8VG27
T3 sequence (whole entry): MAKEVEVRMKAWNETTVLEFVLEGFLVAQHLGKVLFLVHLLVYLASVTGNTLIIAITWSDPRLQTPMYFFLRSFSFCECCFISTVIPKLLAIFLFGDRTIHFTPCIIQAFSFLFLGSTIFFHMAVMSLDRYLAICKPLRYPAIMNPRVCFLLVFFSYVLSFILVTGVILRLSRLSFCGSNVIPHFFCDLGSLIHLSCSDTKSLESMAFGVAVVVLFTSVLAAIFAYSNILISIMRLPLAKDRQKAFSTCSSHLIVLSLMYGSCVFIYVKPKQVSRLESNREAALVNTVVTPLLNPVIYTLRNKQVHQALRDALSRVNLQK
In short: as §1

[4] = target: T4, UniProt Q8VG53
T4 sequence (whole entry): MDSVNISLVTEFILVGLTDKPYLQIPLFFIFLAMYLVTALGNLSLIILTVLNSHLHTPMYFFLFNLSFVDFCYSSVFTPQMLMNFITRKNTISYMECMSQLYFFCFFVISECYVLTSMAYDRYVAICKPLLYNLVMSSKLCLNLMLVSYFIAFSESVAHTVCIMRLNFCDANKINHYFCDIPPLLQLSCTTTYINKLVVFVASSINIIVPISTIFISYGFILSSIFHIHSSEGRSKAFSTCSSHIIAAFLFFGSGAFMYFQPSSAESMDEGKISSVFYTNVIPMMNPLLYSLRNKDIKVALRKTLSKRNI
In short: as §1

[5] = target: T5, UniProt Q8VG64
T5 sequence (whole entry): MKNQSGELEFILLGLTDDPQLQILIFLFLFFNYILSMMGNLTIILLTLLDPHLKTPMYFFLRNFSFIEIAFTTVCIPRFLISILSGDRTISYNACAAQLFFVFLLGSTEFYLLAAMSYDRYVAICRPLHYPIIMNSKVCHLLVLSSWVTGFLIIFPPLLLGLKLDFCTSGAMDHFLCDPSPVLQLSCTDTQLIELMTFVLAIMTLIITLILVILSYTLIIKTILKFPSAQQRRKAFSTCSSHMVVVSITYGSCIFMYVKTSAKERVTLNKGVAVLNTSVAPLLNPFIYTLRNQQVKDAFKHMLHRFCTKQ
In short: as §1

[6] = target: T6, UniProt Q8VGB9
T6 sequence (whole entry): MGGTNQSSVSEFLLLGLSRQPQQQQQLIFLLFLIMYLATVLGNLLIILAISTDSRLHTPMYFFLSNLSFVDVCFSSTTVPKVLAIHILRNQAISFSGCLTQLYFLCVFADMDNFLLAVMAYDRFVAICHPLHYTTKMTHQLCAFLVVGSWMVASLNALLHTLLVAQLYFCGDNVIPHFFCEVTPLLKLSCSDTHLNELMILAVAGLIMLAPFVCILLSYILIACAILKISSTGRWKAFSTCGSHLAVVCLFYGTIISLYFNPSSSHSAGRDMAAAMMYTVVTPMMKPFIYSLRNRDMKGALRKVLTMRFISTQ
In short: as §1

[7] = target: T7, UniProt Q8VFZ6
T7 sequence (whole entry): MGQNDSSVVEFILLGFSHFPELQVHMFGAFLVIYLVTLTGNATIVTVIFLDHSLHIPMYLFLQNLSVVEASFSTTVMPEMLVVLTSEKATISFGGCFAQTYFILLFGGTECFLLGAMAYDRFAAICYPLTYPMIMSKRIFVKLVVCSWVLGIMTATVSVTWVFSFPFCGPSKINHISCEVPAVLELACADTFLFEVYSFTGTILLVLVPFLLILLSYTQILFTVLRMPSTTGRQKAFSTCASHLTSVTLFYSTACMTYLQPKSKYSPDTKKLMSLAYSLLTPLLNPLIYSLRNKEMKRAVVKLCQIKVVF
In short: as §1

[8] = target: T8, UniProt Q8VG22
T8 sequence (whole entry): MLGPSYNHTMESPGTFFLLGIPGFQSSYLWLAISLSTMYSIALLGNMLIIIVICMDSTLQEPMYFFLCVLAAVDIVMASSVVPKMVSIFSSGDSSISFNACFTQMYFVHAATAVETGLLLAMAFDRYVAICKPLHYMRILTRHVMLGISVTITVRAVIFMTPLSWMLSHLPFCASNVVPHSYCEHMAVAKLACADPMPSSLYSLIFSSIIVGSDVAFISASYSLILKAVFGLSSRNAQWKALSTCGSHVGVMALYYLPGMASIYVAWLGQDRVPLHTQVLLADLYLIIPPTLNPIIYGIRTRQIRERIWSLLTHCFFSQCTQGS
In short: as §1

[9] = target: UniProt Q8VG28
UniProt Q8VG28, sequence (Q8VG28 as listed by the source): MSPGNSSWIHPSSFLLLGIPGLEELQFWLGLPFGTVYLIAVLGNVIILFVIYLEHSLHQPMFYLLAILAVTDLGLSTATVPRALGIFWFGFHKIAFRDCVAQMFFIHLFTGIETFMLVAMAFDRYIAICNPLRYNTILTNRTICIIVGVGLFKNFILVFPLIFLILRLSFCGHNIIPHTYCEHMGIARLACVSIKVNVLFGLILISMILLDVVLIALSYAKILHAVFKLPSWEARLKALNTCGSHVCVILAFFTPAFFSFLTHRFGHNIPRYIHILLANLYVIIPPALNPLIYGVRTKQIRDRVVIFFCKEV
In short: as §1

[10] = target: T9, UniProt Q8VG49
T9 sequence (whole entry): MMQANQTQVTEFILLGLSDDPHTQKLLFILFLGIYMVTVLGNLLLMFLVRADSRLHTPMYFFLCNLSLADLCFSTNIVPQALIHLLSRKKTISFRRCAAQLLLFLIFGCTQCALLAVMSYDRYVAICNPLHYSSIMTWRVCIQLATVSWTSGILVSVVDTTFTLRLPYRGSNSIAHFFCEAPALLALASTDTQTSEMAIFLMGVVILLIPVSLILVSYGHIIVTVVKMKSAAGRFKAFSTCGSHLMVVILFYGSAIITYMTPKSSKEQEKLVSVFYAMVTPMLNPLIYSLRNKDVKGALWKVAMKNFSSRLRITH
In short: as §1

[11] = target: T10, UniProt Q8VG77
T10 sequence (whole entry): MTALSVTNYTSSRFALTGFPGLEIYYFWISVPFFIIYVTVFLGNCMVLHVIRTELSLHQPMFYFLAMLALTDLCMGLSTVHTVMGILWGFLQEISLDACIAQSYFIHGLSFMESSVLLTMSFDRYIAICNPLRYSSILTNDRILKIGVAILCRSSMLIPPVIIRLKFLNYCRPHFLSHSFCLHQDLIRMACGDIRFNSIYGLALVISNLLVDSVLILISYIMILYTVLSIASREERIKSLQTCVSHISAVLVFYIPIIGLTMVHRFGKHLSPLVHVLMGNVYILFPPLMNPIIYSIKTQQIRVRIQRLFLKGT
In short: as §1

[12] = target: T11, UniProt Q8VG96
T11 sequence (whole entry): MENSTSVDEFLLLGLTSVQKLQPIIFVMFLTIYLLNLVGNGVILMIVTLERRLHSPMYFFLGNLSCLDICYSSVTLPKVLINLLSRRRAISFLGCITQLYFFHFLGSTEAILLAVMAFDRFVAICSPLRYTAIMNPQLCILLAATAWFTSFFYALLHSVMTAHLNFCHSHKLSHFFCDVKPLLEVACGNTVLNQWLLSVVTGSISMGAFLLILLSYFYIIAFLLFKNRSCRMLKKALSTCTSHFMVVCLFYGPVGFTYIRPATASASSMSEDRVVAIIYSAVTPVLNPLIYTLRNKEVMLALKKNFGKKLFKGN
In short: as §1

Row | Compound | odorant receptor agonist call [1] | odorant receptor agonist call [2] | odorant receptor agonist call [3] | odorant receptor agonist call [4] | odorant receptor agonist call [5] | odorant receptor agonist call [6] | odorant receptor agonist call [7] | odorant receptor agonist call [8] | odorant receptor agonist call [9] | odorant receptor agonist call [10] | odorant receptor agonist call [11] | odorant receptor agonist call [12]
1 | CC(C)=C1CCC(C)CC1=O (configuration not stated) | inactive | inactive | inactive | inactive | inactive | inactive | – | – | – | – | – | –
2 | COc1ccccc1 | inactive | inactive | inactive | inactive | inactive | inactive | – | – | – | – | – | –
3 | C=CC(=C)CCC=C(C)CCC=C(C)C | inactive | inactive | inactive | inactive | inactive | inactive | – | – | – | – | – | –
4 | C=C1C2CCC(C2)C1(C)C (configuration not stated) | inactive | inactive | inactive | inactive | inactive | inactive | – | – | – | – | – | –
5 | C=CC(=O)CCCCC | inactive | inactive | inactive | inactive | inactive | inactive | – | – | – | – | – | –
6 | CCCCCCC=CC=O | inactive | inactive | inactive | inactive | inactive | inactive | – | – | – | – | – | –
7 | O=C(O)C1CCC1 | inactive | inactive | inactive | inactive | inactive | inactive | – | – | – | – | – | –
8 | C=C(C)C1CCC2(C)OC2C1 (configuration not stated) | inactive | inactive | inactive | inactive | inactive | inactive | – | – | – | – | – | –
9 | COC(OC)c1ccccc1 | inactive | inactive | inactive | inactive | inactive | inactive | – | – | – | – | – | –
10 | CC(=O)OCc1ccc2c(c1)OCO2 | inactive | inactive | inactive | inactive | inactive | inactive | – | – | – | – | – | –
11 | CCCCCCC(C=O)=Cc1ccccc1 | inactive | inactive | inactive | inactive | inactive | inactive | – | – | – | – | – | –
12 | CCOC(=O)CC(C)C | inactive | inactive | inactive | inactive | inactive | inactive | – | – | – | – | – | –
13 | O=C(OCc1ccccc1)c1ccccc1O | inactive | inactive | inactive | inactive | inactive | inactive | – | – | – | – | – | –
14 | C=C(CC)CCCC(C)(C)O | inactive | inactive | inactive | inactive | inactive | inactive | – | – | – | – | – | –
15 | COc1cnccn1 | inactive | inactive | inactive | inactive | inactive | inactive | – | – | – | – | – | –
16 | CCCCCO | – | inactive | – | – | – | – | inactive | active | inactive | inactive | inactive | inactive
